The text below walks through data of ChEMBL document CHEMBL3739335, “Phosphonooxymethyl Prodrug of Triptolide: Synthesis, Physicochemical Characterization, and Efficacy in Human Colon Adenocarcinoma and Ovarian Cancer Xenografts” (J Med Chem, 2015).

Series [1] can be described thus: Aqueous solubility of the compound in Tris buffer at pH 7.4 at room temperature by HPLC analysis. The format is physicochemical. In short, it runs like this: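 About 5 mg solid was added to Tris buffer pH 7.4 in triplicate to saturation, then sonicated and vortexed. Samples were shaken at 25 °C for 24 h. Excess solid was removed by centrifugation and filtration, and the diluted filtrate was quantified by reverse-phase C18 HPLC with photodiode array detection, using an acetonitrile/10 mM sodium phosphate pH 7 gradient.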

Series [2] can be described thus: Chemical stability of the compound in buffer assessed as compound remaining at pH 1 after 1 hr by HPLC analysis. The series is classed as physicochemical. To be noted: read-out: Stability.
The nature of series [3]: Chemical stability of the compound in buffer assessed as compound remaining at pH 4 after 1 hr by HPLC analysis. The format is physicochemical. To be noted: read-out: Stability.
Series [4] is described as follows: Chemical stability of the compound in buffer assessed as compound remaining at pH 6 after 2 hrs by HPLC analysis. The format is physicochemical. To be noted: read-out: Stability.
A short description of series [5]: Chemical stability of the compound in buffer assessed as compound remaining at pH 7.4 after 8 hrs by HPLC analysis. The format is physicochemical. To be noted: read-out: Stability.
A short description of series [6]: Chemical stability of the compound in buffer assessed as compound remaining at pH 9 after 1 hr by HPLC analysis. The series is classed as physicochemical. To be noted: read-out: Stability.
The nature of series [7]: Chemical stability of the compound in buffer assessed as compound remaining at pH 9 after 4 hrs by HPLC analysis. The format is physicochemical. To be noted: read-out: Stability.
A short description of series [8]: Chemical stability of the compound in buffer assessed as compound remaining at pH 9 after 24 hrs by HPLC analysis. The format is physicochemical. To be noted: read-out: Stability.
Series [9] in a line: Chemical stability of the compound in buffer assessed as pseudo-first-order rate constant at 60 degC at pH 7.4 by Arrhenius plot analysis. The format is physicochemical.
Series [10] can be described thus: Chemical stability of the compound in buffer assessed as pseudo-first-order rate constant at 70 degC at pH 7.4 by Arrhenius plot analysis. The format is physicochemical.
A short description of series [11]: Shelf life of the compound in buffer assessed as time for 10% loss of compound at 4 degC at pH 7.4. The series is classed as physicochemical. In a few lines:
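Pseudo-first-order kobsd at each temperature was fitted to an Arrhenius plot, which was extrapolated to 25 and 4 °C. t1/2 and t90 (time for 10% loss) were calculated from the extrapolated kobsd.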

Series [12] can be described thus: Stability of the compound in glycine buffer at pH 9.8 after 1 hr in absence of bovine intestinal mucosal alkaline phosphatase. The series is classed as physicochemical. To be noted: pH 9.8, 1 h. In a few lines:
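Conversion in glycine buffer pH 9.8 with alkaline phosphatase from bovine intestinal mucosa; loss of compound and formation of triptolide followed, first-order fit for half-life. Control run in same buffer without enzyme for 1 h.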

The subject of series [13] is HT-29. The series is described as follows: Antitumor activity against human HT-29 cells xenografted in athymic nude mouse at 0.3 to 0.9 mg/kg, ip qd administered for 28 days. The format is functional, organism-based. In short, it runs like this:
(§1)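 Female athymic nude mice, 7–9 weeks, implanted s.c. on right flank with 1.74 × 10^6 HT-29 cells (ATCC, mycoplasma/rodent-pathogen tested) in 50% Matrigel/50% McCoy's 5A; randomized at mean tumor 110 mm3, 10/group. IP dosing in USP saline, 0.2 mL, over a 28-day treatment period. Tumor volume by caliper (L × W2/2) at least twice weekly, tumor weight at necropsy, survival, body weight.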

Series [14] deals with HT-29. The series is described as follows: Antitumor activity against human HT-29 cells xenografted in athymic nude mouse at 0.9 mg/kg, ip qd administered for 4 weeks. The format is functional, organism-based. In a few lines:
as §1

Series [15] deals with HT-29. The series is described as follows: Antitumor activity against human HT-29 cells xenografted in athymic nude mouse at 0.9 mg/kg, ip qd administered for 2 weeks followed by 3 times per week. The series is classed as functional, organism-based. In a few lines: as §1
Another series concerns Mus musculus. The series is described as follows: Toxicity in athymic nude mouse xenografted with human A2780 cells assessed as mortality at 0.6 to 0.9 mg/kg, po administered for 30 days. To be noted: in vivo, 720 h. The format is organism-based. In a few lines: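 Female athymic nude mice, 7–9 weeks old, received 2.5 × 10^6 A2780 cells subcutaneously in the flank in 50% Matrigel/RPMI 1640. Mice were randomized at a mean tumor volume of 188 mm3, 10 per group. Daily oral gavage in USP saline (0.2 mL) for 30 days, dosed on group-mean body weight. Clinical signs, survival and body weights were recorded.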

The nature of series [16]: Stability of the compound in simulated gastric fluid assessed as compound remaining after 4 hrs by HPLC analysis.

The source made the active and inactive calls. The rule behind the calls is not given here.

Consider `CC(C)[C@]12O[C@H]1[C@@H]1O[C@]13[C@]1(O[C@H]1C[C@H]1C4=C(CC[C@@]13C)C(=O)OC4)[C@@H]2OCOP(=O)([O-])[O-].[Na+].[Na+]` [MINNELIDE], for which, in [1], the solubility turned out to be 61 mg/mL. The remaining at 1 h in [2] was 89%; in series [3], 100%; in series [6] it was 100%. Further, the remaining at 2 h in [4] was 100%. In addition, the remaining at 8 h in series [5] turned out to be 100%. The remaining at 4 h in [7] was 100%; in series [16] it was 71%. In series [8], the remaining at 24 h is 100%. Moreover, the K in series [9] amounted to 0.002482 h⁻¹; in series [10] it was 0.008659 h⁻¹. Moreover, in [11], the Time stood at 1.9 yr. For the same molecule, the Stability entry in [12] is “Stable”. In addition, the outcome in the series with HT-29 [13], in the series on HT-29 [14] and in the series with HT-29 [15] was Active. Moreover, the Activity result in the series with Mus musculus is “Toxic”.
